Assays:
[1] = Exposure in rat micronucleus in vivo assay; conditions: Alderly Park (Wistar derived), 2000 mg/kg
[2] = Quantitative whole body autoradiography; assay type: in vivo, rat; conditions: [3H] Ticagrelor 3 mg/kg
[3] = Human free systemic Cmax in clinical studies; assay type: in vivo; conditions: based on 99.2% protein binding
[4] = Protein binding, rat; assay type: in vitro ADME
[5] = Plasma exposure in ovariectomized rat study; assay type: in vivo; conditions: Ticagrelor 180 mg/kg/day, Day 1, 5 h post dose
Outline: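 Female Han Wistar rats (350–375 g) ovariectomized and fitted with jugular and femoral vein catheters, then housed tethered at 23 ± 1 °C. Dosed orally at 180 mg/kg/day in 1% sodium carboxymethylcellulose/0.1% polysorbate 80, n = 10 per group. On Day 1, 0.5 mL blood taken 5 h post-dose into lithium heparin; exposure measured by protein precipitation and LC-MS/MS.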

[6] = pregnant female rat (Day 18 of gestation), 5 min
[7] = pregnant female rat (Day 18 of gestation), 0.5 h
[8] = pregnant female rat (Day 18 of gestation), 2 h
[9] = pregnant female rat (Day 18 of gestation), 4 h

## CCCSc1nc(N[C@@H]2C[C@H]2c2ccc(F)c(F)c2)c2nnn([C@@H]3C[C@H](OCCO)[C@@H](O)[C@H]3O)c2n1 [Ticagrelor]
[1]; female
  AUC: 1140 to 1360 µg·h/mL
  Cmax: 45 to 53 µg/mL
[1]; male
  AUC: 794 to 1240 µg·h/mL
[2]; male rat, 5 min
  Adrenal gland radioactivity: 11.35 μg equivalent/g
  Adrenal gland radioactivity, fold of blood value: 5.33 fold of blood value
  Blood (LSC) radioactivity: 2.131 μg equivalent/g
  Brain radioactivity: 0.05 μg equivalent/g
  Brain radioactivity, fold of blood value: 0.02 fold of blood value
  Brown fat radioactivity: 1.35 μg equivalent/g
  Brown fat radioactivity, fold of blood value: 0.63 fold of blood value
  Eye radioactivity: 0.50 μg equivalent/g
  Eye radioactivity, fold of blood value: 0.23 fold of blood value
  Heart radioactivity: 9.15 μg equivalent/g
  Heart radioactivity, fold of blood value: 4.29 fold of blood value
  Kidney radioactivity: 10.62 μg equivalent/g
  Kidney radioactivity, fold of blood value: 4.98 fold of blood value
  Liver radioactivity: 16.11 μg equivalent/g
  Liver radioactivity, fold of blood value: 7.56 fold of blood value
  Lung radioactivity: 7.31 μg equivalent/g
  Lung radioactivity, fold of blood value: 3.43 fold of blood value
  Pancreas radioactivity: 7.35 μg equivalent/g
  Pancreas radioactivity, fold of blood value: 3.45 fold of blood value
  Pituitary gland radioactivity: 8.03 μg equivalent/g
  Pituitary gland radioactivity, fold of blood value: 3.77 fold of blood value
  Salivary gland radioactivity: 3.66 μg equivalent/g
  Salivary gland radioactivity, fold of blood value: 1.72 fold of blood value
  Skeletal muscle radioactivity: 3.15 μg equivalent/g
  Skeletal muscle radioactivity, fold of blood value: 1.48 fold of blood value
  Spinal cord radioactivity: 0.05 μg equivalent/g
  Spinal cord radioactivity, fold of blood value: 0.02 fold of blood value
  Spleen radioactivity: 4.86 μg equivalent/g
  Spleen radioactivity, fold of blood value: 2.28 fold of blood value
  Stomach wall radioactivity: 7.11 μg equivalent/g
  Stomach wall radioactivity, fold of blood value: 3.34 fold of blood value
  Thymus radioactivity: 0.99 μg equivalent/g
  Thymus radioactivity, fold of blood value: 0.46 fold of blood value
  Thyroid gland radioactivity: 7.84 μg equivalent/g
  Thyroid gland radioactivity, fold of blood value: 3.68 fold of blood value
[2]; male rat, 0.5 h
  Adrenal gland radioactivity: 5.26 μg equivalent/g
  Adrenal gland radioactivity, fold of blood value: 5.16 fold of blood value
  Blood (LSC) radioactivity: 1.02 μg equivalent/g
  Brain radioactivity: 0.04/0.04 μg equivalent/g
  Brain radioactivity, fold of blood value: 0.04/0.04 fold of blood value
  Brown fat radioactivity: 0.95 μg equivalent/g
  Brown fat radioactivity, fold of blood value: 0.93 fold of blood value
  Eye radioactivity: 0.04/0.04 μg equivalent/g
  Eye radioactivity, fold of blood value: 0.04/0.04 fold of blood value
  Heart radioactivity: 4.94 μg equivalent/g
  Heart radioactivity, fold of blood value: 4.84 fold of blood value
  Kidney radioactivity: 6.77 μg equivalent/g
  Kidney radioactivity, fold of blood value: 6.64 fold of blood value
  Liver radioactivity: 8.44 μg equivalent/g
  Liver radioactivity, fold of blood value: 8.27 fold of blood value
  Lung radioactivity: 3.90 μg equivalent/g
  Lung radioactivity, fold of blood value: 3.82 fold of blood value
  Pancreas radioactivity: 7.83 μg equivalent/g
  Pancreas radioactivity, fold of blood value: 7.68 fold of blood value
  Pituitary gland radioactivity: 7.03 μg equivalent/g
  Pituitary gland radioactivity, fold of blood value: 6.89 fold of blood value
  Salivary gland radioactivity: 5.57 μg equivalent/g
  Salivary gland radioactivity, fold of blood value: 5.46 fold of blood value
  Skeletal muscle radioactivity: 3.26 μg equivalent/g
  Skeletal muscle radioactivity, fold of blood value: 3.20 fold of blood value
  Spinal cord radioactivity: 0.04/0.04 μg equivalent/g
  Spinal cord radioactivity, fold of blood value: 0.04/0.04 fold of blood value
  Spleen radioactivity: 3.81 μg equivalent/g
  Spleen radioactivity, fold of blood value: 3.74 fold of blood value
  Stomach wall radioactivity: 7.17 μg equivalent/g
  Stomach wall radioactivity, fold of blood value: 7.03 fold of blood value
  Thymus radioactivity: 1.28 μg equivalent/g
  Thymus radioactivity, fold of blood value: 1.25 fold of blood value
  Thyroid gland radioactivity: 3.85 μg equivalent/g
  Thyroid gland radioactivity, fold of blood value: 3.77 fold of blood value
[2]; male rat, 2 h
  Adrenal gland radioactivity: 1.19 μg equivalent/g
  Adrenal gland radioactivity, fold of blood value: 2.57 fold of blood value
  Blood (LSC) radioactivity: 0.463 μg equivalent/g
  Brain radioactivity: 0.02 μg equivalent/g
  Brain radioactivity, fold of blood value: 0.04 fold of blood value
  Brown fat radioactivity: 0.46 μg equivalent/g
  Brown fat radioactivity, fold of blood value: 0.99 fold of blood value
  Eye radioactivity: 0.01 μg equivalent/g
  Eye radioactivity, fold of blood value: 0.02 fold of blood value
  Heart radioactivity: 1.73 μg equivalent/g
  Heart radioactivity, fold of blood value: 3.74 fold of blood value
  Kidney radioactivity: 2.22 μg equivalent/g
  Kidney radioactivity, fold of blood value: 4.79 fold of blood value
  Liver radioactivity: 3.20 μg equivalent/g
  Liver radioactivity, fold of blood value: 6.97 fold of blood value
  Lung radioactivity: 2.09 μg equivalent/g
  Lung radioactivity, fold of blood value: 4.51 fold of blood value
  Pancreas radioactivity: 2.78 μg equivalent/g
  Pancreas radioactivity, fold of blood value: 6.00 fold of blood value
  Pituitary gland radioactivity: 1.84 μg equivalent/g
  Pituitary gland radioactivity, fold of blood value: 3.97 fold of blood value
  Salivary gland radioactivity: 2.14 μg equivalent/g
  Salivary gland radioactivity, fold of blood value: 4.62 fold of blood value
  Skeletal muscle radioactivity: 1.48 μg equivalent/g
  Skeletal muscle radioactivity, fold of blood value: 3.20 fold of blood value
  Spinal cord radioactivity: 0.02 μg equivalent/g
  Spinal cord radioactivity, fold of blood value: 0.04 fold of blood value
  Spleen radioactivity: 1.51 μg equivalent/g
  Spleen radioactivity, fold of blood value: 3.29 fold of blood value
  Stomach wall radioactivity: 2.31 μg equivalent/g
  Stomach wall radioactivity, fold of blood value: 4.99 fold of blood value
  Thymus radioactivity: 1.37 μg equivalent/g
  Thymus radioactivity, fold of blood value: 2.96 fold of blood value
  Thyroid gland radioactivity: 2.60 μg equivalent/g
  Thyroid gland radioactivity, fold of blood value: 5.62 fold of blood value
[2]; male rat, 4 h
  Adrenal gland radioactivity: 0.81 μg equivalent/g
  Adrenal gland radioactivity, fold of blood value: 2.24 fold of blood value
  Blood (LSC) radioactivity: 0.361 μg equivalent/g
  Brain radioactivity: 0.02 μg equivalent/g
  Brain radioactivity, fold of blood value: 0.06 fold of blood value
  Brown fat radioactivity: 0.52 μg equivalent/g
  Brown fat radioactivity, fold of blood value: 1.44 fold of blood value
  Eye radioactivity: 0.14 μg equivalent/g
  Eye radioactivity, fold of blood value: 0.39 fold of blood value
  Kidney radioactivity: 1.74 μg equivalent/g
  Kidney radioactivity, fold of blood value: 4.87 fold of blood value
  Liver radioactivity: 2.42 μg equivalent/g
  Liver radioactivity, fold of blood value: 6.70 fold of blood value
  Lung radioactivity: 1.55 μg equivalent/g
  Lung radioactivity, fold of blood value: 4.29 fold of blood value
  Pancreas radioactivity: 2.08 μg equivalent/g
  Pancreas radioactivity, fold of blood value: 5.76 fold of blood value
  Pituitary gland radioactivity: 1.65 μg equivalent/g
  Pituitary gland radioactivity, fold of blood value: 4.57 fold of blood value
  Salivary gland radioactivity: 1.59 μg equivalent/g
  Salivary gland radioactivity, fold of blood value: 4.40 fold of blood value
  Skeletal muscle radioactivity: 1.16 μg equivalent/g
  Skeletal muscle radioactivity, fold of blood value: 3.21 fold of blood value
  Spinal cord radioactivity: 0.02 μg equivalent/g
  Spinal cord radioactivity, fold of blood value: 0.06 fold of blood value
  Spleen radioactivity: 0.82 μg equivalent/g
  Spleen radioactivity, fold of blood value: 2.27 fold of blood value
  Stomach wall radioactivity: 1.32 μg equivalent/g
  Stomach wall radioactivity, fold of blood value: 3.66 fold of blood value
  Thymus radioactivity: 1.33 μg equivalent/g
  Thymus radioactivity, fold of blood value: 3.68 fold of blood value
  Thyroid gland radioactivity: 1.19 μg equivalent/g
  Thyroid gland radioactivity, fold of blood value: 3.30 fold of blood value
[2]; [6]
  Blood (LSC) radioactivity: 2.474 μg equivalent/g
  Fetus radioactivity: 0.03 μg equivalent/g
  Fetus radioactivity, fold of blood value: 0.01 fold of blood value
  Placenta radioactivity: 6.42 μg equivalent/g
  Placenta radioactivity, fold of blood value: 2.59 fold of blood value
[2]; [7]
  Blood (LSC) radioactivity: 0.864 μg equivalent/g
  Fetus radioactivity: 0.06 μg equivalent/g
  Fetus radioactivity, fold of blood value: 0.07 fold of blood value
  Placenta radioactivity: 2.86 μg equivalent/g
  Placenta radioactivity, fold of blood value: 3.31 fold of blood value
[2]; [8]
  Blood (LSC) radioactivity: 0.282 μg equivalent/g
  Fetus radioactivity: 0.07 μg equivalent/g
  Fetus radioactivity, fold of blood value: 0.25 fold of blood value
  Placenta radioactivity: 1.02 μg equivalent/g
  Placenta radioactivity, fold of blood value: 3.62 fold of blood value
[2]; [9]
  Blood (LSC) radioactivity: 0.24 μg equivalent/g
  Fetus radioactivity: 0.03 μg equivalent/g
  Fetus radioactivity, fold of blood value: 0.13 fold of blood value
  Placenta radioactivity: 0.39 μg equivalent/g
  Placenta radioactivity, fold of blood value: 1.63 fold of blood value
[2]; rats
  Brain and spinal tissue penetration (QWBA conclusion): effectively excluded from the brain and spinal tissues by the blood brain barrier
  Radioactivity levels in brain, spinal cord and fetus: < 0.25 fold of blood levels
[3]
  Human free systemic Cmax: 0.012 µM
[4]
  fraction unbound: 0.01
[5]
  Plasma exposure (mean ± SD): 33.2 ± 10.6 µM
